Assays:
[1] = biological target: GABA-A receptor; anion channel; assay: Apparent affinity by displacement of preincubated [35S]-TBPS from rat cortical homogenates at 1500 nM
Outline: (§1)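 Cortical homogenate (twice-washed, 1:15) pretreated 1 h on ice with acylator (60 nM or 600–2400 nM) plus 200 mM NaCl. It was then washed five times by centrifugation in pH 7.4 phosphate/100 mM NaCl and resuspended chloride-free. Saturation binding used 2–5 nM [35S]TBPS with 0–160 nM unlabeled TBPS, 200 mM NaCl, 2 h at 25 °C. Nonspecific binding was defined by 20 µM picrotoxinin. Kd and Bmax came from Scatchard plots, mean of 3–5 experiments.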

[2] = biological target: GABA-A receptor; anion channel; assay: Inhibition of [35S]-TBPS binding to rat cortical membranes after 60 minute pre-incubation with radioligand; assay type: cell membranes, Membrane
Outline: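 Washed cortical homogenate was incubated with 5 nM [35S]TBPS for 60 min before acylator was added, in pH 7.4 potassium phosphate with 200 mM NaCl at 25 °C. Bound radioligand was collected by GF/B filtration and counted by scintillation. Nonspecific binding was defined by 20 µM picrotoxinin. Inhibition was expressed as percent of control binding without acylator; N ≥ 1.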

[3] = biological target: T1, GABA-A receptor; anion channel (Rattus norvegicus) (UniProt O09028+P15431+P18506+P18508+P19969+P20236+P23574+P23576+P28471+P28473+P30191+P62813+P63079+P63138+Q91ZM7+Q9ES14); assay: Displacement of [35S]TBPS binding to rat cortical homogenates (control); outline: as §1
[4] = biological target: GABA-A receptor; anion channel; assay: Inhibition of [35S]TBPS binding to rat cortical membranes; assay type: cell membranes, Membrane
Outline: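 Coincubation: 5 nM [35S]TBPS and acylator (5–1000 nM or 50–10000 nM, depending on ligand) were added simultaneously to washed cortical homogenate. Incubation was in pH 7.4 potassium phosphate with 200 mM NaCl, 2 h at 25 °C. Binding was read by filtration and scintillation, with nonspecific binding defined by 20 µM picrotoxinin. Inhibition was taken as percent of control; N ≥ 3.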

[5] = biological target: GABA-A receptor; anion channel; assay: Apparent affinity by displacement of preincubated [35S]TBPS from rat cortical homogenates at 2400 nM; outline: as §1
[6] = biological target: GABA-A receptor; anion channel; assay: Apparent affinity by displacement of preincubated [35S]TBPS from rat cortical homogenates at 1200 nM; outline: as §1
[7] = biological target: T1, GABA-A receptor; anion channel (Rattus norvegicus); assay: Displacement of [35S]TBPS binding to rat cortical homogenates at 600 nM; outline: as §1
[8] = biological target: T1, GABA-A receptor; anion channel (Rattus norvegicus); assay: Displacement of [35S]TBPS binding to rat cortical homogenates at 1200 nM; outline: as §1
[9] = biological target: GABA-A receptor; anion channel; assay: Apparent affinity by displacement of pre-incubated [35S]-TBPS from rat cortical homogenates at 600 nM; outline: as §1
[10] = biological target: T1, GABA-A receptor; anion channel (Rattus norvegicus); assay: Displacement of [35S]TBPS binding to rat cortical homogenates at 1500 nM; outline: as §1
[11] = biological target: T1, GABA-A receptor; anion channel (Rattus norvegicus); assay: Displacement of [35S]TBPS binding to rat cortical homogenates at 2400 nM; outline: as §1
[12] = biological target: GABA-A receptor; anion channel; assay: Apparent affinity by displacement of pre-incubated [35S]-TBPS from rat cortical homogenates (control); outline: as §1
[13] = biological target: Gamma-aminobutyric acid receptor subunit gamma-1 (Rattus norvegicus, UniProt P23574); assay: Apparent affinity by displacement of preincubated [35S]TBPS from rat cortical homogenates at 60 nM; outline: as §1
[14] = biological target: Gamma-aminobutyric acid receptor subunit gamma-1 (Rattus norvegicus) (UniProt P23574); assay: Displacement of [35S]TBPS binding to rat cortical homogenates at 60 nM; outline: as §1
Gamma-aminobutyric acid receptor subunit gamma-1 (Rattus norvegicus), sequence (P23574 whole entry): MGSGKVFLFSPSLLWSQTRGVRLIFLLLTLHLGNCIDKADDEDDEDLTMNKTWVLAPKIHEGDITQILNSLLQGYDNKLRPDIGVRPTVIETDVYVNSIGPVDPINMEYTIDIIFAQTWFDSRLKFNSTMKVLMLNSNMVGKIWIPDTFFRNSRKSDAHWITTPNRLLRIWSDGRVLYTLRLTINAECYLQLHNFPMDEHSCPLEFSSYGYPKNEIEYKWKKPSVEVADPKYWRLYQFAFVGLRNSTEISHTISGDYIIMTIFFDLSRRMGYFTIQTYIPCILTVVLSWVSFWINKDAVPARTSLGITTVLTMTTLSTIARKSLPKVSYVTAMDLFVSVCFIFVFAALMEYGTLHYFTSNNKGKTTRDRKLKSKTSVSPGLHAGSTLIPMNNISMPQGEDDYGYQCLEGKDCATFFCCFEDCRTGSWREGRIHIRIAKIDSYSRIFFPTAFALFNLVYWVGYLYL

Gamma-aminobutyric acid receptor subunit gamma-1, sequence (P23574 whole entry): as above

| Compound | Kd [1] | IC50 [2] | Bmax [3] | IC50 [4] | Kd [5] | Kd [6] | Bmax [7] | Bmax [8] | Kd [9] | Bmax [10] | Bmax [11] | Kd [12] | Kd [13] | Bmax [14] |
| --- | --- | --- | --- | --- | --- | --- | --- | --- | --- | --- | --- | --- | --- | --- |
| CC(C)(C)C12COC(c3cccc(N=C=S)c3)(OC1)OC2 | 55.8 nM | 5400 nM | 1080 fM assay-1 | 570 nM | 73.8 nM | 51.8 nM | 925 fM assay-1 | 889 fM assay-1 | 44.5 nM | 928 fM assay-1 | 1010 fM assay-1 | 35.3 nM | – | – |
| CC(C)(C)C12COC(c3ccc(N=C=S)cc3)(OC1)OC2 | – | 90 nM | 955 fM assay-1 | 62 nM | – | – | – | – | – | – | – | 47 nM | 72.2 nM | 644 fM assay-1 |
| CC(C)(C)C12COC(c3ccccc3N=C=S)(OC1)OC2 | 56.3 nM | 7500 nM | 963 fM assay-1 | 609 nM | 58 nM | 50.7 nM | 915 fM assay-1 | 817 fM assay-1 | 57.3 nM | 869 fM assay-1 | 1030 fM assay-1 | 46.7 nM | – | – |
